Read-outs that look alike come from different tables or passages of the source.
Key:
PI3Kγ enzyme = PI3Kγ enzyme (Homo sapiens, UniProt P48736); assay: Adapta universal kinase assay, anti-PI3Kγ activity; type: biochemical
In short: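 Adapta ADP-detection TR-FRET immunoassay with test compound at 100 μM. The kinase reaction runs 60 min. It is then stopped by a detection solution of EDTA, europium-labelled anti-ADP antibody and Alexa Fluor 647-labelled ADP tracer. ADP formed displaces the tracer and lowers the TR-FRET signal. ADP formation is calculated from the emission ratio.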

Staphylococcus aureus = assay: Disc diffusion antimicrobial test; type: cell-based; conditions: Staphylococcus aureus, 24 h, read-out: zone of inhibition (diameter of inhibition)
In short: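 Disc diffusion on nutrient agar, test compound at 100 μg/mL with DMSO as solvent. Plates incubated at 37 °C for 24 h after inoculation, then zone of inhibition measured and compared with standards. Controls were DMSO, amoxicillin, ciprofloxacin and tetracycline.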

NCI 60 cell line panel = assay: NCI 60-cell line inhibition, range over panel; type: cell-based; conditions: Homo sapiens
BT-549 = assay: NCI 60-cell line screen; type: cell-based, human
SF-539 = assay: NCI 60-cell line screen; type: cell-based, human
In short: (§1)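 Test compounds were submitted to the National Cancer Institute and run under NCI's standard 60-cell-line protocols. Read-outs were taken from percent-growth versus log-concentration curves.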

SNB-75 = assay: NCI 60-cell line screen; type: cell-based, human
In short: as §1

U251 = assay: NCI 60-cell line screen; type: cell-based, human
In short: as §1

HCT-15 = assay: NCI 60-cell line screen; type: cell-based, human
SW-620 = assay: NCI 60-cell line screen; type: cell-based, human
In short: as §1

LOX IMVI = assay: NCI 60-cell line screen; type: cell-based, human
MALME-3M = assay: NCI 60-cell line screen; type: cell-based, human
A549/ATCC = assay: NCI 60-cell line screen; type: cell-based, human
HOP-62 = assay: NCI 60-cell line screen; type: cell-based, human
HOP-92 = assay: NCI 60-cell line screen; type: cell-based, human
NCI-H460 = assay: NCI 60-cell line screen; type: cell-based, human
NCI-H522 = assay: NCI 60-cell line screen; type: cell-based, human
OVCAR-8 = assay: NCI 60-cell line screen; type: cell-based, human
In short: as §1

SK-OV-3 = assay: NCI 60-cell line screen; type: cell-based, human
In short: as §1

PC-3 = assay: NCI 60-cell line screen; type: cell-based, human
In short: as §1

A498 = assay: NCI 60-cell line screen; type: cell-based, human
CAKI-1 = assay: NCI 60-cell line screen; type: cell-based, human
SN12C = assay: NCI 60-cell line screen; type: cell-based, human
In short: as §1

HL-60(TB) = assay: cells; conditions: Homo sapiens

Chain of PI3Kγ enzyme (P48736 whole entry): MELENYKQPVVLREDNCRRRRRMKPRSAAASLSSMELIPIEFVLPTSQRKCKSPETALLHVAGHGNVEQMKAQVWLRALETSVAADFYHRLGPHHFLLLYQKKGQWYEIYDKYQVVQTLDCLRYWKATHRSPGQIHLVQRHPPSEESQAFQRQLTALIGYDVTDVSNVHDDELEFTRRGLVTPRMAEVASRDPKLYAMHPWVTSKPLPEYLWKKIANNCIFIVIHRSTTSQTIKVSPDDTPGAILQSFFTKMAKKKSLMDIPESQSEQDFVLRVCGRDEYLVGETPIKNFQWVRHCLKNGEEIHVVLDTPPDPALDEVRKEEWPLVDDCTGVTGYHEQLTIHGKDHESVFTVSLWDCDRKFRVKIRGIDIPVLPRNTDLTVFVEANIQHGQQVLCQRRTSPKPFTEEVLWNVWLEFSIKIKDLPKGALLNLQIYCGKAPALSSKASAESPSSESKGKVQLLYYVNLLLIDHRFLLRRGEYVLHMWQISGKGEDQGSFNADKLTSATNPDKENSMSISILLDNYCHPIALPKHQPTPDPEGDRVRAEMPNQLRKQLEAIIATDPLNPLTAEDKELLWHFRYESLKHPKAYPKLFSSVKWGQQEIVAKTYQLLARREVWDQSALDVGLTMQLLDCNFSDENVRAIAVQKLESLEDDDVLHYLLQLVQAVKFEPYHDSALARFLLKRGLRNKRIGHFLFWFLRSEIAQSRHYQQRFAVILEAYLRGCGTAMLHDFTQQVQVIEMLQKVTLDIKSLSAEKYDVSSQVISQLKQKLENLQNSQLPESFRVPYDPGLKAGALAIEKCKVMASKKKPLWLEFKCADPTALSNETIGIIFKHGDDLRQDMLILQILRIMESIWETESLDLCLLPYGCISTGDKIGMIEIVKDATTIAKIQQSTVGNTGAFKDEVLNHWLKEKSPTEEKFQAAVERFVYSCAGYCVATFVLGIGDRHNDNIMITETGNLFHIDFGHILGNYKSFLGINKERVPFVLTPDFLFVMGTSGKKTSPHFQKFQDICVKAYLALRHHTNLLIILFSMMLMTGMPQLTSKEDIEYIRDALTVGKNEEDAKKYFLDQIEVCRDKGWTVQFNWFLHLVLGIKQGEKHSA

O=C(CN1CCN(CC(=O)Nc2nc3ccccc3s2)CC1)Nc1ccc([N+](=O)[O-])cc1 [OMS14, N-(benzo[d]thiazol-2-yl)-2-(4-(2-((4-nitrophenyl)amino)-2-oxoethyl)piperazin-1-yl)acetamide]
inhibition at 100 µM (PI3Kγ enzyme; read-out: % of inhibition (mean) against PI3Kγ enzyme): 19% | inhibition at 100 µM (PI3Kγ enzyme; read-out: % of inhibition against PI3Kγ enzyme, point 1): 15% | inhibition at 100 µM (PI3Kγ enzyme; read-out: % of inhibition against PI3Kγ enzyme, point 2): 24% | zone of inhibition at 100 µg/mL (Staphylococcus aureus): 15 mm | GI50 (NCI 60 cell line panel; read-out: GI50, range over cell lines): 0.66 to 3.02 µM | IC50 (NCI 60 cell line panel; read-out: IC50, range over cell lines): 0.81 to 9.1 µM | TGI (BT-549; BT-549, breast cancer): 9.8 µM | GI50 (BT-549; Homo sapiens, BT-549): 3 µM | IC50 (BT-549; Homo sapiens, BT-549): 7.8 µM | CC50 (BT-549; Homo sapiens, BT-549, read-out: LC50): 36.3 µM | GI50 (SF-539; Homo sapiens, SF-539): 2 µM | IC50 (SF-539; Homo sapiens, SF-539): 4.3 µM | CC50 (SF-539; Homo sapiens, SF-539, read-out: LC50): 20 µM | TGI (SF-539; SF-539, CNS cancer): 5.5 µM | GI50 (SNB-75; Homo sapiens, SNB-75): 2 µM | IC50 (SNB-75; Homo sapiens, SNB-75): 6.6 µM | CC50 (SNB-75; Homo sapiens, SNB-75, read-out: LC50): 24 µM | TGI (SNB-75; SNB-75, CNS cancer): 6.0 µM | GI50 (U251; Homo sapiens, U-251): 2.6 µM | IC50 (U251; Homo sapiens, U-251): 3.5 µM | CC50 (U251; Homo sapiens, U-251, read-out: LC50): 50.1 µM | TGI (U251; U251, CNS cancer): 11.0 µM | TGI (HCT-15; HCT-15, colon cancer): 3.7 µM | GI50 (HCT-15; Homo sapiens, HCT-15): 1.7 µM | IC50 (HCT-15; Homo sapiens, HCT-15): 2.8 µM | CC50 (HCT-15; Homo sapiens, HCT-15, read-out: LC50): 7.9 µM | GI50 (SW-620; Homo sapiens, SW-620): 0.8 µM | IC50 (SW-620; Homo sapiens, SW-620): 1.1 µM | CC50 (SW-620; Homo sapiens, SW-620, read-out: LC50): 87.1 µM | TGI (SW-620; SW-620, colon cancer): 5.9 µM | GI50 (LOX IMVI; Homo sapiens): 1.6 µM | IC50 (LOX IMVI; Homo sapiens): 2.8 µM | CC50 (LOX IMVI; Homo sapiens, read-out: LC50): 6.2 µM | TGI (LOX IMVI; melanoma): 3.2 µM | GI50 (MALME-3M; Homo sapiens, Malme-3M): 3 µM | IC50 (MALME-3M; Homo sapiens, Malme-3M): 6.6 µM | CC50 (MALME-3M; Homo sapiens, Malme-3M, read-out: LC50): 35.5 µM | TGI (MALME-3M; MALME-3M, melanoma): 9.3 µM | TGI (A549/ATCC; A549/ATCC, non-small cell lung cancer): 4.6 µM | GI50 (A549/ATCC; Homo sapiens, A549): 1.9 µM | IC50 (A549/ATCC; Homo sapiens, A549): 3.2 µM | CC50 (A549/ATCC; Homo sapiens, A549, read-out: LC50): > 100 µM | TGI (HOP-62; HOP-62, non-small cell lung cancer): 3.7 µM | GI50 (HOP-62; Homo sapiens, HOP-62): 1.7 µM | IC50 (HOP-62; Homo sapiens, HOP-62): 3.2 µM | CC50 (HOP-62; Homo sapiens, HOP-62, read-out: LC50): 8.3 µM | TGI (HOP-92; HOP-92, non-small cell lung cancer): 8.3 µM | GI50 (HOP-92; Homo sapiens, HOP-92): 2.3 µM | IC50 (HOP-92; Homo sapiens, HOP-92): 9.1 µM | CC50 (HOP-92; Homo sapiens, HOP-92, read-out: LC50): 89.1 µM | GI50 (NCI-H460; Homo sapiens, NCI-H460): 1.3 µM | IC50 (NCI-H460; Homo sapiens, NCI-H460): 1.8 µM | CC50 (NCI-H460; Homo sapiens, NCI-H460, read-out: LC50): 21.9 µM | TGI (NCI-H460; NCI-H460, non-small cell lung cancer): 4.1 µM | GI50 (NCI-H522; Homo sapiens, NCI-H522): 1.5 µM | IC50 (NCI-H522; Homo sapiens, NCI-H522): 3 µM | CC50 (NCI-H522; Homo sapiens, NCI-H522, read-out: LC50): 6.5 µM | TGI (NCI-H522; NCI-H522, non-small cell lung cancer): 3.2 µM | GI50 (OVCAR-8; Homo sapiens, OVCAR-8): 1.4 µM | IC50 (OVCAR-8; Homo sapiens, OVCAR-8): 2.4 µM | CC50 (OVCAR-8; Homo sapiens, OVCAR-8, read-out: LC50): > 100 µM | TGI (OVCAR-8; OVCAR-8, ovarian cancer): 4.3 µM | GI50 (SK-OV-3; Homo sapiens, SK-OV-3): 2.2 µM | IC50 (SK-OV-3; Homo sapiens, SK-OV-3): 6.6 µM | CC50 (SK-OV-3; Homo sapiens, SK-OV-3, read-out: LC50): > 100 µM | TGI (SK-OV-3; SK-OV-3, ovarian cancer): 8.1 µM | GI50 (PC-3; Homo sapiens, PC-3): 3 µM | IC50 (PC-3; Homo sapiens, PC-3): 4.4 µM | CC50 (PC-3; Homo sapiens, PC-3, read-out: LC50): > 100 µM | TGI (PC-3; PC-3, prostate cancer): 20.9 µM | TGI (A498; A498, renal cancer): 3.7 µM | GI50 (A498; Homo sapiens, A498): 1.7 µM | IC50 (A498; Homo sapiens, A498): 3.8 µM | CC50 (A498; Homo sapiens, A498, read-out: LC50): 7.9 µM | TGI (CAKI-1; CAKI-1, renal cancer): 3.6 µM | GI50 (CAKI-1; Homo sapiens, CAKI-1): 0.9 µM | IC50 (CAKI-1; Homo sapiens, CAKI-1): 2 µM | CC50 (CAKI-1; Homo sapiens, CAKI-1, read-out: LC50): 16.2 µM | GI50 (SN12C; Homo sapiens): 1.9 µM | IC50 (SN12C; Homo sapiens): 3.5 µM | CC50 (SN12C; Homo sapiens, read-out: LC50): > 100 µM | TGI (SN12C; renal cancer): 5.4 µM | GI50 (HL-60(TB); HL-60): 2.5 µM | IC50 (HL-60(TB); HL-60): 4.4 µM | CC50 (HL-60(TB); HL-60, read-out: LC50): 81.3 µM

— PMC10975593 (ACS Omega, 2024)
